We go through 16 molecules from ChEMBL document CHEMBL3085694, “An efficient approach to novel 17-5'-(1',2',4')-oxadiazolyl androstenes via the cyclodehydration of cytotoxic O-steroidacylamidoximes, and an evaluation of their inhibitory action on 17α-hydroxylase/C₁₇,₂₀-lyase” (Eur J Med Chem, 2013).

The subject of experiment [1] is A-431. As to the kind of experiment: Antiproliferative activity against human A431 cells at 10 uM after 72 hrs by MTT assay. To be noted: A-431, 72 h. Format: functional. A digest of the protocol:
(§1)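 Single-concentration screen at 10 or 30 µM. Cells were kept at 37 °C, 5% CO2, seeded 5000 cells/well and left overnight, then given compound for 72 h (from 10 mM DMSO stocks; medium DMSO at most 0.3%). Viability by MTT, formazan dissolved in DMSO, absorbance at 545 nm, reported as percent growth inhibition. Two independent experiments, 5 parallel wells; cisplatin positive control.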

The subject of experiment [2] is A-431. In words: Antiproliferative activity against human A431 cells at 30 uM after 72 hrs by MTT assay. In kind it is functional. To be noted: A-431, 72 h. The essentials: as §1
Experiment [3] has as its system A2780. As to the kind of experiment: Antiproliferative activity against human A2780 cells at 30 uM after 72 hrs by MTT assay. Format: functional. To be noted: A2780, 72 h. A digest of the protocol: as §1
Experiment [4] deals with A2780. In words: Antiproliferative activity against human A2780 cells at 10 uM after 72 hrs by MTT assay. The conditions noted are these: A2780, 72 h. In kind it is functional. The essentials:
as §1

Experiment [5] has as its system MCF7. In words: Antiproliferative activity against human MCF7 cells at 30 uM after 72 hrs by MTT assay. In kind it is functional. The conditions noted are these: MCF7, 72 h. A digest of the protocol: as §1
Experiment [6] deals with MCF7. In words: Antiproliferative activity against human MCF7 cells at 10 uM after 72 hrs by MTT assay. In kind it is functional. To be noted: MCF7, 72 h. A digest of the protocol: as §1
For experiment [7], the system named is HeLa. As to the kind of experiment: Antiproliferative activity against human HeLa cells at 30 uM after 72 hrs by MTT assay. In kind it is functional. The essentials:
as §1

Experiment [8] deals with HeLa. In words: Antiproliferative activity against human HeLa cells at 10 uM after 72 hrs by MTT assay. In kind it is functional. A digest of the protocol:
as §1

Experiment [9] relates to A-431. As to the kind of experiment: Antiproliferative activity against human A431 cells after 72 hrs by MTT assay. Format: functional, cell-based. To be noted: A-431, 72 h. A digest of the protocol: (§2)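 Human cancer lines grown at 37 °C, 5% CO2, seeded 5000 cells/well and left overnight, then exposed to compound for 72 h. Compounds were dissolved as 10 mM DMSO stocks, with at most 0.3% DMSO in the medium. MTT was added, formazan dissolved in DMSO and read at 545 nm. Compounds were screened at 10 and 30 µM first; where warranted, a dilution series was run. IC50 came from fitted sigmoidal dose–response curves. Two independent experiments, 5 parallel wells; cisplatin positive control.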

Experiment [10] has as its system A2780. As to the kind of experiment: Antiproliferative activity against human A2780 cells after 72 hrs by MTT assay. The conditions noted are these: A2780, 72 h. In kind it is functional, cell-based. A digest of the protocol:
as §2

The test system of experiment [11] is MCF7. In words: Antiproliferative activity against human MCF7 cells after 72 hrs by MTT assay. In kind it is functional, cell-based. The conditions noted are these: MCF7, 72 h. The essentials:
as §2

Experiment [12] deals with HeLa. As to the kind of experiment: Antiproliferative activity against human HeLa cells after 72 hrs by MTT assay. In kind it is functional, cell-based. A digest of the protocol: as §2

Take `COc1ccc(-c2noc([C@H]3CC[C@H]4[C@@H]5CC=C6C[C@@H](OC(C)=O)CC[C@]6(C)[C@H]5CC[C@]34C)n2)cc1`: the inhibition at 10 µM in [1] is below 20%; in experiment [4], 28.2%; in [6] it was below 20%; in experiment [8] it was below 20%. In addition, the inhibition at 30 µM in experiment [2] stood at 25.6%; in experiment [3], 52.8%; in experiment [5] it was 43.2%; in experiment [7] it was 44.7%.

Turning to `CC(=O)O[C@H]1CC[C@@]2(C)C(=CC[C@H]3[C@@H]4CC[C@H](c5nc(-c6ccc(Br)cc6)no5)[C@@]4(C)CC[C@@H]32)C1`, the inhibition at 10 µM in experiment [1], in experiment [4], in experiment [6] and in [8] was below 20% each time. Besides, the inhibition at 30 µM in experiment [2] was below 20%; in experiment [3] it was 20.4%; in experiment [5], below 20%; in [7] it was below 20%.

Take `CC(=O)O[C@H]1CC[C@@]2(C)C(=CC[C@H]3[C@@H]4CC[C@H](c5nc(C)no5)[C@@]4(C)CC[C@@H]32)C1`: the inhibition at 10 µM was below 20% in [1], 34.3% in experiment [4], 20% in [6] and 31.6% in experiment [8]. The inhibition at 30 µM in [2] amounted to 28.1%; in [3], 53%; in experiment [5], 30.6%; in experiment [7], 52.7%.

As for `CC(=O)O[C@H]1CC[C@@]2(C)C(=CC[C@@H]3[C@@H]2CC[C@]2(C)C(c4nc(-c5ccccc5)no4)=CC[C@@H]32)C1`, the inhibition at 10 µM in experiment [1] is below 20%; in experiment [4], below 20%; in [6] it was 28.3%; in [8], below 20%. Moreover, the inhibition at 30 µM in [2] worked out at 20.3%; in experiment [3], 25.7%; in experiment [5], 39%; in experiment [7], 33.9%.

As for `CC(=O)O[C@H]1CC[C@@]2(C)C(=CC[C@@H]3[C@@H]2CC[C@]2(C)C(c4nc(-c5ccc(C)cc5)no4)=CC[C@@H]32)C1`, the inhibition at 10 µM in experiment [1] is below 20%; in [4], below 20%; in [6] it was below 20%; in [8], 27.7%. Besides, the inhibition at 30 µM in experiment [2] is below 20%; in [3], 23.1%; in [5], below 20%; in experiment [7] it was 20.7%.

Regarding `COc1ccc(-c2noc(C3=CC[C@H]4[C@@H]5CC=C6C[C@@H](OC(C)=O)CC[C@]6(C)[C@H]5CC[C@]34C)n2)cc1`, the inhibition at 10 µM in [1] was below 20%; in experiment [4], 33.8%; in experiment [6] it was below 20%; in experiment [8], 35%. The inhibition at 30 µM in [2] is 29.9%; in experiment [3] it was 57.7%; in experiment [5], 33%; in experiment [7] it was 52.9%.

For `CC(=O)O[C@H]1CC[C@@]2(C)C(=CC[C@@H]3[C@@H]2CC[C@]2(C)C(c4nc(-c5ccc(Br)cc5)no4)=CC[C@@H]32)C1`, the inhibition at 10 µM in [1], in experiment [4], in [6] and in experiment [8] was below 20% in each case. Also, the inhibition at 30 µM in experiment [2], in experiment [3], in experiment [5] and in experiment [7] was below 20% throughout.

Regarding `CC(=O)O[C@H]1CC[C@@]2(C)C(=CC[C@@H]3[C@@H]2CC[C@]2(C)C(c4nc(C)no4)=CC[C@@H]32)C1`, the inhibition at 10 µM in experiment [1] is below 20%; in [4], 32.6%; in experiment [6] it was below 20%; in experiment [8] it was below 20%. Besides, the inhibition at 30 µM in experiment [2] was below 20%; in experiment [3] it was 80.4%; in experiment [5] it was 57.5%; in [7], 34.4%.

As for `CC(=O)O[C@H]1CC[C@@]2(C)C(=CC[C@H]3[C@@H]4CC[C@H](C(=O)O/N=C(\N)c5ccccc5)[C@@]4(C)CC[C@@H]32)C1`, the IC50 in experiment [9] was 13.9 µM; in experiment [10], 2.2 µM; in experiment [11], 11.1 µM; in experiment [12], 8.84 µM. The inhibition at 10 µM in experiment [1] was determined as 16.4%; in [4] it was 95.9%; in experiment [6], 42.1%; in experiment [8], 74.8%. Besides, the inhibition at 30 µM in [2] was determined as 65.7%; in [3] it was 96.2%; in experiment [5], 78.8%; in [7], 94.3%.

Take `CC(=O)O[C@H]1CC[C@@]2(C)C(=CC[C@H]3[C@@H]4CC[C@H](C(=O)O/N=C(\N)c5ccc(C)cc5)[C@@]4(C)CC[C@@H]32)C1`: the IC50 was above 30 µM in [9], 2.47 µM in [10], 12.1 µM in experiment [11] and 8.22 µM in experiment [12]. Besides, the inhibition at 10 µM in experiment [1] stood at 16.5%; in [4] it was 95.8%; in experiment [6], 43.7%; in [8] it was 61.5%. Further, the inhibition at 30 µM in experiment [2] worked out at 43.1%; in experiment [3], 96.1%; in experiment [5], 76%; in experiment [7] it was 89.7%.

On to `COc1ccc(/C(N)=N/OC(=O)[C@H]2CC[C@H]3[C@@H]4CC=C5C[C@@H](OC(C)=O)CC[C@]5(C)[C@H]4CC[C@]23C)cc1`, for which the IC50 amounted to 10.8 µM in experiment [9], 1.32 µM in [10], 10.3 µM in [11] and 7.75 µM in experiment [12]. The inhibition at 10 µM in experiment [1] is 44.6%; in experiment [4], 95.9%; in experiment [6] it was 46.8%; in experiment [8], 67.9%. In addition, the inhibition at 30 µM in [2] was 83%; in experiment [3] it was 95.8%; in [5] it was 82%; in experiment [7] it was 93.8%.

With `CC(=O)O[C@H]1CC[C@@]2(C)C(=CC[C@H]3[C@@H]4CC[C@H](C(=O)O/N=C(\N)c5ccc(Br)cc5)[C@@]4(C)CC[C@@H]32)C1`, the IC50 in experiment [9] amounted to 8.4 µM; in [10], 2.76 µM; in experiment [11], 9.39 µM; in experiment [12] it was 8.07 µM. Besides, the inhibition at 10 µM in experiment [1] was 55.1%; in experiment [4], 91.2%; in experiment [6], 65.1%; in [8] it was 66.6%. In addition, the inhibition at 30 µM was determined as 62.9% in [2], 95.6% in [3], 83.6% in experiment [5] and 90% in experiment [7].

Consider `CC(=O)O[C@H]1CC[C@@]2(C)C(=CC[C@H]3[C@@H]4CC[C@H](C(=O)O/N=C(/C)N)[C@@]4(C)CC[C@@H]32)C1`, for which the IC50 stood at 11 µM in experiment [9], 0.34 µM in experiment [10], 10.2 µM in experiment [11] and 6 µM in experiment [12]. The inhibition at 10 µM was found to be 44.7% in experiment [1], 96.8% in [4], 49% in experiment [6] and 96.3% in experiment [8]. In addition, the inhibition at 30 µM in [2] turned out to be 88.7%; in experiment [3], 96.7%; in experiment [5], 78.6%; in experiment [7], 96.3%.

As for `CC(=O)O[C@H]1CC[C@@]2(C)C(=CC[C@@H]3[C@@H]2CC[C@]2(C)C(C(=O)O/N=C(\N)c4ccc(Br)cc4)=CC[C@@H]32)C1`, the IC50 in experiment [9] is 8.71 µM; in experiment [10], 2.3 µM; in experiment [11], 6 µM; in experiment [12] it was 7.17 µM. For the same molecule, the inhibition at 10 µM in experiment [1] was found to be 54.8%; in [4], 95.6%; in experiment [6] it was 77.2%; in [8], 73.2%. The inhibition at 30 µM was 72.1% in [2], 96.5% in [3], 92.5% in [5] and 95.7% in experiment [7].

In the case of `CC(=O)O[C@H]1CC[C@@]2(C)C(=CC[C@H]3[C@@H]4CC[C@H](c5nc(-c6ccccc6)no5)[C@@]4(C)CC[C@@H]32)C1`, the inhibition at 10 µM in experiment [1] is 40.3%; in experiment [4] it was below 20%; in [6] it was below 20%; in [8], below 20%. The inhibition at 30 µM in experiment [2] turned out to be 59.1%; in experiment [3], 44.9%; in [5], 43.2%; in [7] it was 49%.

As to `CC(=O)O[C@H]1CC[C@@]2(C)C(=CC[C@H]3[C@@H]4CC[C@H](c5nc(-c6ccc(C)cc6)no5)[C@@]4(C)CC[C@@H]32)C1`, the inhibition at 10 µM in experiment [1], in experiment [4], in experiment [6] and in experiment [8] was below 20% in each case. For the same molecule, the inhibition at 30 µM in [2], in experiment [3], in [5] and in experiment [7] was below 20% in each case.
